From ChEMBL document CHEMBL1142488, “Synthesis of N-substituted 5-[2-(N-alkylamino)ethyl]dibenzo[c,h][1,6]naphthyridines as novel topoisomerase I-targeting antitumor agents” (Bioorg Med Chem, 2008)

Assays:
[1] = test system: MDA-MB-435 (human); assay: Antitumor activity against human MDA-MB-435 cells xenografted in NCR/NU NU mouse assessed as tumor volume measured on day 7 initially dosed at 5 mg/kg, ip qd x 5/week for 1 week and dose schedule adjusted to achieve total dose of 301 mg/kg
[2] = test system: MDA-MB-435 (human); assay: Antitumor activity against human MDA-MB-435 cells xenografted in NCR/NU NU mouse assessed as tumor volume measured on day 28 initially dosed at 5 mg/kg, ip qd x 5/week for 1 week and dose schedule adjusted to achieve total dose of 301 mg/kg
[3] = test system: MDA-MB-435 (human); assay: Antitumor activity against human MDA-MB-435 cells xenografted in NCR/NU NU mouse assessed as tumor volume measured on day 21 initially dosed at 5 mg/kg, ip qd x 5/week for 1 week and dose schedule adjusted to achieve total dose of 301 mg/kg
[4] = test system: MDA-MB-435 (human); assay: Antitumor activity against human MDA-MB-435 cells xenografted in NCR/NU NU mouse assessed as tumor volume measured on day 35 initially dosed at 5 mg/kg, ip qd x 5/week for 1 week and dose schedule adjusted to achieve total dose of 301 mg/kg
[5] = test system: MDA-MB-435 (human); assay: Antitumor activity against human MDA-MB-435 cells xenografted in NCR/NU NU mouse assessed as tumor volume measured on day 14 initially dosed at 5 mg/kg, ip qd x 5/week for 1 week and dose schedule adjusted to achieve total dose of 301 mg/kg
[6] = test system: P388; assay: Cytotoxicity against mouse P388 cells after MTT assay; assay type: functional, cell-based
How it was run: (§1)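 Suspension cultures at 37 °C, 5% CO2, in RPMI with 10% heat-inactivated FBS, 2 mM L-glutamine, penicillin and streptomycin. Continuous 4-day exposure to a range of drug concentrations, then MTT read-out to give IC50. Drug-free control included. At least two runs, six replicate wells each.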

[7] = Cytotoxicity against camptothecin-resistant and TOP1 deficient mouse P388/CPT45 cells after MTT assay; assay type: functional, cell-based; settings: P388CPT45
How it was run: as §1

[8] = Cytotoxicity against human RPMI8402 cells after MTT assay; assay type: functional, cell-based; settings: RPMI 8402
How it was run: as §1

[9] = Cytotoxicity against multidrug resistant human KBH5.0 cells overexpressing BCRP after MTT assay; assay type: functional, cell-based; settings: KBH5.0 cell
How it was run: (§2)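 IC50 after continuous 4-day exposure to varying drug concentrations, with MTT read at the end of day 4. A drug-free control was included. At least two runs, each in six replicate wells.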

[10] = test system: MDA-MB-435 (human); assay: Antitumor activity against human MDA-MB-435 cells xenografted in NCR/NU NU mouse assessed as tumor volume measured on day 49 initially dosed at 5 mg/kg, ip qd x 5/week for 1 week and dose schedule adjusted to achieve total dose of 301 mg/kg
[11] = test system: MDA-MB-435 (human); assay: Antitumor activity against human MDA-MB-435 cells xenografted in NCR/NU NU mouse assessed as tumor volume measured on day 42 initially dosed at 5 mg/kg, ip qd x 5/week for 1 week and dose schedule adjusted to achieve total dose of 301 mg/kg
[12] = Cytotoxicity against camptothecin-resistant human CPT-K5 cells after MTT assay; assay type: functional, cell-based
How it was run: as §1

[13] = target: T1, DNA topoisomerase 1 (Homo sapiens) (UniProt P11387); assay: Inhibition of human topoisomerase 1 mediated DNA cleavage assessed as effective drug concentration causing 10% YepG plasmid cleavage relative to camptothecin; settings: in the assay text read “relative to topotecan” for “relative to camptothecin”
T1 sequence (whole entry): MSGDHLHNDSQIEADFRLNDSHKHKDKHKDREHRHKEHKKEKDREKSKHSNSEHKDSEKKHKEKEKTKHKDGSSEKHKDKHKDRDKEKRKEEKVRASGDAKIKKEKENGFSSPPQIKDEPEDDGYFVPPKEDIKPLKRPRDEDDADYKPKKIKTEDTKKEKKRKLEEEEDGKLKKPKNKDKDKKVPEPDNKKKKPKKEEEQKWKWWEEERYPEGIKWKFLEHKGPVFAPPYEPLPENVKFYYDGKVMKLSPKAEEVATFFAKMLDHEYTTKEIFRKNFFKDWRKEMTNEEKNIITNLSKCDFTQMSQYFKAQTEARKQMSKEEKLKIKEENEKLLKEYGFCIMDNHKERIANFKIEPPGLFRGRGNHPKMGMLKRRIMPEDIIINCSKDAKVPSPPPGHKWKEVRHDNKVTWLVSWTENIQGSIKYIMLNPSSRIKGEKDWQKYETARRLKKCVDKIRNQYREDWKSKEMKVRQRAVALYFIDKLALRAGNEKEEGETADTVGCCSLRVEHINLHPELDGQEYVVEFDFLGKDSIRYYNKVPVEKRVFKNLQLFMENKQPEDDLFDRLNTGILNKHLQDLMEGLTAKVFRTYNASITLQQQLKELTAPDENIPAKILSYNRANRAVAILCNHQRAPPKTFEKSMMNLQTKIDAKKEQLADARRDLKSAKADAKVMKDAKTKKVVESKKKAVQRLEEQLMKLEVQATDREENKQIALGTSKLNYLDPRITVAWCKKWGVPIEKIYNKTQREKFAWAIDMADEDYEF
How it was run: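 Stopped with SDS and proteinase K, 1 h at 37 °C. Alkali-denatured with NaOH/EDTA/sucrose/bromophenol blue, then run on neutral agarose gel.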

[14] = Cytotoxicity against human KB3-1 cells after MTT assay; assay type: functional, cell-based; settings: KB 3-1
How it was run: as §2

[15] = test system: MDA-MB-435 (human); assay: Antitumor activity against human MDA-MB-435 cells xenografted in NCR/NU NU mouse assessed as tumor volume measured on day 42 initially dosed at 5 mg/kg, ip qd x 5/week for 1 week and was gradually increased to 7 mg/kg x 5/week schedule
[16] = test system: MDA-MB-435 (human); assay: Antitumor activity against human MDA-MB-435 cells xenografted in NCR/NU NU mouse assessed as tumor volume measured on day 21 initially dosed at 5 mg/kg, ip qd x 5/week for 1 week and was gradually increased to 7 mg/kg x 5/week schedule
[17] = test system: MDA-MB-435 (human); assay: Antitumor activity against human MDA-MB-435 cells xenografted in NCR/NU NU mouse assessed as tumor volume measured on day 49 initially dosed at 5 mg/kg, ip qd x 5/week for 1 week and was gradually increased to 7 mg/kg x 5/week schedule
[18] = Cytotoxicity against multidrug resistant human KBV-1 cells overexpressing MDR1 after MTT assay; assay type: functional, cell-based; settings: KB-V1
How it was run: as §2

[19] = test system: MDA-MB-435 (human); assay: Antitumor activity against human MDA-MB-435 cells xenografted in NCR/NU NU mouse assessed as tumor volume measured on day 7 initially dosed at 5 mg/kg, ip qd x 5/week for 1 week and was gradually increased to 7 mg/kg x 5/week schedule
[20] = test system: MDA-MB-435 (human); assay: Antitumor activity against human MDA-MB-435 cells xenografted in NCR/NU NU mouse assessed as tumor volume measured on day 35 initially dosed at 5 mg/kg, ip qd x 5/week for 1 week and was gradually increased to 7 mg/kg x 5/week schedule
[21] = test system: MDA-MB-435 (human); assay: Antitumor activity against human MDA-MB-435 cells xenografted in NCR/NU NU mouse assessed as tumor volume measured on day 28 initially dosed at 5 mg/kg, ip qd x 5/week for 1 week and was gradually increased to 7 mg/kg x 5/week schedule
[22] = test system: MDA-MB-435 (human); assay: Antitumor activity against human MDA-MB-435 cells xenografted in NCR/NU NU mouse assessed as tumor volume measured on day 14 initially dosed at 5 mg/kg, ip qd x 5/week for 1 week and was gradually increased to 7 mg/kg x 5/week schedule
[23] = test system: MDA-MB-435 (human); assay: Antitumor activity against human MDA-MB-435 cells xenografted in NCR/NU NU mouse assessed as tumor volume measured on day 7 initially dosed at 1.5 mg/kg, ip qd x 3/5 days schedule; settings: route intraperitoneal
[24] = test system: MDA-MB-435 (Homo sapiens); assay: Antitumor activity against human MDA-MB-435 cells xenografted in NCR/NU NU mouse assessed as tumor volume measured on day 49 initially dosed at 1.5 mg/kg, ip qd x 3/5 days schedule; settings: route intraperitoneal
[25] = test system: MDA-MB-435 (Homo sapiens); assay: Antitumor activity against human MDA-MB-435 cells xenografted in NCR/NU NU mouse assessed as tumor volume measured on day 42 initially dosed at 1.5 mg/kg, ip qd x 3/5 days schedule; settings: route intraperitoneal
[26] = test system: MDA-MB-435 (Homo sapiens); assay: Antitumor activity against human MDA-MB-435 cells xenografted in NCR/NU NU mouse assessed as tumor volume measured on day 21 initially dosed at 1.5 mg/kg, ip qd x 3/5 days schedule; settings: route intraperitoneal
[27] = test system: MDA-MB-435 (Homo sapiens); assay: Antitumor activity against human MDA-MB-435 cells xenografted in NCR/NU NU mouse assessed as tumor volume measured on day 14 initially dosed at 1.5 mg/kg, ip qd x 3/5 days schedule; settings: route intraperitoneal
[28] = test system: MDA-MB-435 (Homo sapiens); assay: Antitumor activity against human MDA-MB-435 cells xenografted in NCR/NU NU mouse assessed as tumor volume measured on day 28 initially dosed at 1.5 mg/kg, ip qd x 3/5 days schedule; settings: route intraperitoneal
[29] = test system: MDA-MB-435 (Homo sapiens); assay: Antitumor activity against human MDA-MB-435 cells xenografted in NCR/NU NU mouse assessed as tumor volume measured on day 35 initially dosed at 1.5 mg/kg, ip qd x 3/5 days schedule; settings: route intraperitoneal

COc1cc2c(=O)n(CCN(C)CC(N)=O)c3c4cc5c(cc4ncc3c2cc1OC)OCO5
Activity [1]: 147 mm3 | Activity [2]: 319 mm3 | Activity [3]: 230 mm3 | Activity [4]: 344 mm3 | Activity [5]: 178 mm3 | IC50 [6]: 9 nM | IC50 [7]: 390 nM | IC50 [8]: 3 nM | IC50 [9]: 320 nM | Activity [10]: 527 mm3 | Activity [11]: 434 mm3 | IC50 [12]: 3500 nM | Activity [13]: 0.3 | IC50 [14]: 10 nM

C#CCN(C)CCn1c(=O)c2cc(OC)c(OC)cc2c2cnc3cc4c(cc3c21)OCO4
Activity [15]: 358 mm3 | Activity [16]: 218 mm3 | Activity [17]: 433 mm3 | IC50 [6]: 20 nM | IC50 [18]: 70 nM | Activity [19]: 144 mm3 | IC50 [7]: 400 nM | IC50 [8]: 8 nM | IC50 [9]: 34 nM | Activity [20]: 317 mm3 | IC50 [12]: 4500 nM | Activity [13]: 0.1 | Activity [21]: 284 mm3 | Activity [22]: 167 mm3

COc1cc2c(=O)n(CCN(C)C)c3c4cc5c(cc4ncc3c2cc1OC)OCO5
IC50 [18]: 5 nM | IC50 [7]: 230 nM | IC50 [8]: 2 nM | IC50 [9]: 6 nM | Activity [23]: 120 mm3 | IC50 [12]: 900 nM | Activity [13]: 0.3 | Activity [24]: 242 mm3 | Activity [25]: 189 mm³ | Activity [26]: 145 mm³ | Activity [27]: 123 mm³ | Activity [28]: 158 mm³ | IC50 [14]: 5 nM | Activity [29]: 175 mm³
